Only some compounds are listed: those with a hit (about 4.7% of all), similar ones and a draw of the others.
NR3A LBD binder – binders of NR3A ligand-binding domain, primary screen, biophysical, differential scanning fluorimetry, uHTS | AID 1259313, 2017 | Tm shift relative to glycine control, % at 25 µM | 340,000 compounds, 2.5% hits | Glutamate receptor ionotropic, NMDA 3A (GRIN3A) ligand-binding domain | NR3A LBD differential scanning fluorimetry, Tm shift; 0% = protein alone, 100% = glycine-bound protein;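 active = melting temperature shift of at least 10% of the positive control shift, at one fixed dose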
SKN-1 block – suppressors of acrylamide-induced Pgst-4::GFP reporter in worms, primary screen, SKN-1 inhibitor project, whole organism, uHTS, GFP/RFP fluorescence ratio, strain VP596; C. elegans VP596 Pgst-4::GFP/RFP ratio, 24 h; inhibition, % at 21.8 µM; 360,000 compounds, 0.49% hits;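 active = interference check ratio from 0.5 to 1.5 plus GFP to RFP signal ratio inhibition reaching or exceeding a fixed threshold, cut at about 30% in these data, passing the limit was not always enough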
ADAM17 inh – ADAM17 inhibitors, primary screen, biochemical, QFRET; recombinant ADAM17, EDANS/DABCYL FRET peptide cleavage; inhibition, % at 6.95 µM; 370,000 compounds, 0.83% hits; AID 720648, 2013;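 active = inhibition above the mean of compounds lying between control limits plus 3 SD, set per campaign, cut at about 8.5% in these data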;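 also: 0% = DMSO-only wells as the low control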
ADAM10 inh – human ADAM10 inhibitors, primary screen, biochemical, QFRET, HTS. Disintegrin and metalloproteinase domain-containing protein 10 (Homo sapiens), O14672. inhibition, % at 7 µM. 370,000 compounds, 0.62% hits. recombinant ADAM10, EDANS/DABCYL FRET peptide cleavage, 3 h;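 active = inhibition above a per-campaign cutoff equal to the mean of compounds falling between control-based bounds plus 3 SD, cut at about 20% in these data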;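 also: 0% = DMSO wells while the 100% control is not disclosed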
Target sequence (O14672 214-748 limits assumed): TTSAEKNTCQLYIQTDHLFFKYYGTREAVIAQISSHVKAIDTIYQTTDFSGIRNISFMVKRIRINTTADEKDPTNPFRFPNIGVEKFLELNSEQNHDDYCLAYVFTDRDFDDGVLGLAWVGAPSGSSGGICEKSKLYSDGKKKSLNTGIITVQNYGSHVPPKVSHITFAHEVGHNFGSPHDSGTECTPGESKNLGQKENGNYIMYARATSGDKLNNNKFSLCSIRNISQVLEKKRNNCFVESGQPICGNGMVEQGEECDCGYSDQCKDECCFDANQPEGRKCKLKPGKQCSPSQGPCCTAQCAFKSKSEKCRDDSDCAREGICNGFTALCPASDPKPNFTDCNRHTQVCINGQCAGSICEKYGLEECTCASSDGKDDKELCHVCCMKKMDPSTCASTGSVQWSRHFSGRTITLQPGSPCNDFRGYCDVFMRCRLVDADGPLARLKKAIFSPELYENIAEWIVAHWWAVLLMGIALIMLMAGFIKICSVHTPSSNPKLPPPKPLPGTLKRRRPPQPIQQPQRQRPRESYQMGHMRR
MT1-MMP act inh – blockers of MT1-MMP proenzyme processing, primary screen, HT1080 RFP-PRO-GFP cells, GFP/RFP fluorescence; Matrix metalloproteinase-14 (Homo sapiens), P50281; GFP/RFP ratio change, % at 20 µM; 360,000 compounds, 0.061% hits; GFP/RFP ratio fluorescence, overnight; percent of plate control window, DMSO zero;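 active = GFP/RFP ratio change of at least 30% with cell ATP level not reduced by more than half and red fluorescence within 50% of control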
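Compound: 20 µM single dose, 1% DMSO / System: HT1080 RFP-PRO-GFP cells / Controls: DMSO and RFP-L50D-GFP cell wells / Read-out basis: GFP/RFP fluorescence ratio / Schedule: overnight compound exposure at 37 °C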
MPTP block – mitochondrial permeability transition pore inhibitors, primary screen, biochemical, isolated mouse mitochondria, absorbance | Ca2+ swelling absorbance, 30 min | inhibition, % at 10 µM | 360,000 compounds, 1.4% hits;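 active = inhibition of 50% or more, scaled per plate between neutral and stimulator controls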;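 also: 0% = DMSO wells given calcium and 100% = 1 mM EGTA wells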
* = called active by the depositor.

What do the screens show for `CCCC(=O)Nc1cccc(-c2cn3cccnc3n2)c1`?
NR3A LBD binder: 1; SKN-1 block: 7; ADAM17 inh: inactive; ADAM10 inh: inactive; MT1-MMP act inh: 7; MPTP block: -2

What do the screens show for `CCOC(=O)c1c(C)n(C)c2cc(Br)c(OC)cc12`?
NR3A LBD binder: 11*; SKN-1 block: 8; ADAM17 inh: -3; ADAM10 inh: 0; MT1-MMP act inh: -2; MPTP block: 0

How did Fc1ccc(CSc2ncnc3ccccc23)cc1 do in these assays?
NR3A LBD binder: 1; SKN-1 block: 62*; ADAM17 inh: 1; ADAM10 inh: 3; MT1-MMP act inh: -13; MPTP block: 1

How did Cc1ccccc1OCC(=O)NC(=S)Nc1ccc(Br)c(C)n1 do in these assays?
NR3A LBD binder: -4; SKN-1 block: 11; ADAM17 inh: 1; ADAM10 inh: 0; MT1-MMP act inh: 4; MPTP block: 2

How did COc1ccc(NC(=O)O/N=C/c2ccccc2)cc1 do in these assays?
NR3A LBD binder: -1; SKN-1 block: 30; ADAM17 inh: 0; ADAM10 inh: 1; MT1-MMP act inh: 1; MPTP block: 0

How did COc1cc(SC)ccc1C(=O)Nc1ccccc1 do in these assays?
NR3A LBD binder: 5; SKN-1 block: 30; ADAM17 inh: -2; ADAM10 inh: -2; MT1-MMP act inh: -1; MPTP block: 0

Results for CCOC(=O)C(C(=O)OCC)C1CCS(=O)(=O)C1 (centres undefined) ?
NR3A LBD binder: 2; SKN-1 block: -3; ADAM17 inh: -3; ADAM10 inh: -4; MT1-MMP act inh: 7; MPTP block: 2

What do the screens show for `Oc1ccc(/C=N/Nc2nc(N3CCCCCC3)nc(N3CCCCCC3)n2)c(O)c1`?
NR3A LBD binder: 15*; SKN-1 block: 14; ADAM17 inh: 7; ADAM10 inh: 16; MT1-MMP act inh: 4; MPTP block: 5

What do the screens show for `CCOc1ccc(-c2nc(N)ncc2Oc2cccc(OC)c2)c(O)c1`?
NR3A LBD binder: -18; SKN-1 block: 37*; ADAM17 inh: 7; ADAM10 inh: 12; MT1-MMP act inh: -3; MPTP block: 2

Results for Cc1cccc(NC(=O)c2nc[nH]c2C(=O)NCCCNC(=O)c2[nH]cnc2C(=O)Nc2cccc(C)c2)c1 ?
NR3A LBD binder: 12*; SKN-1 block: 8; ADAM17 inh: 3; ADAM10 inh: 0; MT1-MMP act inh: -9; MPTP block: 0

What do the screens show for `O=C(NCc1ccc(F)cc1)C1Cc2ccccc2CN1C(=O)c1ccco1` (centres undefined)?
NR3A LBD binder: 1; SKN-1 block: 2; ADAM17 inh: -3; ADAM10 inh: -6; MT1-MMP act inh: -3; MPTP block: 0

What do the screens show for `Cc1ccc2ccccc2c1C(O)c1ncc(-c2cccc(F)c2)[nH]1` (centres undefined)?
SKN-1 block: 12; ADAM17 inh: 4; ADAM10 inh: -3; MT1-MMP act inh: -1; MPTP block: 1

What do the screens show for `Cc1ccc(N2C(=O)CS/C2=C(\C(Cl)=C(Cl)Cl)[N+](=O)[O-])cc1`?
NR3A LBD binder: 11*; SKN-1 block: 4; ADAM17 inh: 2; ADAM10 inh: -5; MT1-MMP act inh: -3; MPTP block: 0

How did CCN1CCN(Cc2ccc(OCc3ccccc3)c(OC)c2)CC1 do in these assays?
SKN-1 block: 13; ADAM17 inh: -4; ADAM10 inh: 1; MT1-MMP act inh: 4; MPTP block: 0

How did CCOC(=O)/C=C1\NC(C)(C)Cc2cc(OC)c(OC)cc21 do in these assays?
NR3A LBD binder: 3; SKN-1 block: -3; ADAM17 inh: -9; ADAM10 inh: -61; MT1-MMP act inh: -13; MPTP block: 0

Screens: PubChem BioAssay, several laboratories
